Test results: ChEMBL document CHEMBL3112482, “Nonclassical antifolates, part 5. Benzodiazepine analogs as a new class of DHFR inhibitors: synthesis, antitumor testing and molecular modeling study” (Eur J Med Chem, 2014)

Assays:
SK-MEL-5 = experiment: Growth inhibition of human SK-MEL-5 cells at 10 uM after 48 hrs; assay type: functional; details: SK-MEL-5, 48 h, read-out: GI
Summary of the method: (§1)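 NCI 60-cell-line disease-oriented human tumor panel, single-dose primary screen at 10 µM. Data given as mean-graph percent growth of treated cells, reported as percent growth inhibition (GI %).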

SW-620 = experiment: Growth inhibition of human SW620 cells at 10 uM after 48 hrs; assay type: functional; details: SW-620, 48 h, read-out: GI; summary of the method: as §1
[1] = Growth inhibition of human HCC2998 cells at 10 uM after 48 hrs; assay type: functional; details: HCC 2998, 48 h, read-out: GI
Summary of the method: (§2)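 Single-dose primary screen in the NCI 60 human tumour cell line panel, run at the NCI facility. The panel covers nine subpanels: leukaemia, non-small cell lung, colon, CNS, melanoma, ovarian, renal, prostate and breast. Read-out was percent growth of treated cells, shown as a mean graph and reported as percent growth inhibition.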

SK-OV-3 = experiment: Growth inhibition of human SKOV3 cells at 10 uM after 48 hrs; assay type: functional; details: SK-OV-3, 48 h, read-out: GI; summary of the method: as §1
SNB-19 = experiment: Growth inhibition of human SNB19 cells at 10 uM after 48 hrs; assay type: functional; details: SNB-19, 48 h, read-out: GI; summary of the method: as §1
NCI-H23 = experiment: Growth inhibition of human NCI-H23 cells at 10 uM after 48 hrs; assay type: functional; details: NCI-H23, 48 h, read-out: GI; summary of the method: as §2
CCRF-CEM = experiment: Growth inhibition of human CCRF-CEM cells at 10 uM after 48 hrs; assay type: functional; details: read-out: GI; summary of the method: as §2
IGROV-1 = experiment: Growth inhibition of human IGROV1 cells at 10 uM after 48 hrs; assay type: functional; details: IGROV-1, 48 h, read-out: GI; summary of the method: as §2
NCI-H322M = experiment: Growth inhibition of human NCI-H322M cells at 10 uM after 48 hrs; assay type: functional; details: read-out: GI; summary of the method: as §2
[2] = Growth inhibition of human OVCAR4 cells at 10 uM after 48 hrs; assay type: functional; details: OVCAR-4, 48 h, read-out: GI; summary of the method: as §2
SK-MEL-28 = experiment: Growth inhibition of human SK-MEL-28 cells at 10 uM after 48 hrs; assay type: functional; details: SK-MEL-28, 48 h, read-out: GI; summary of the method: as §1
Dihydrofolate reductase = biological target: T1, Dihydrofolate reductase (Bos taurus, UniProt P00376); experiment: Inhibition of bovine liver DHFR measured for every 1 min of 10 mins
T1 sequence (P00376 whole entry): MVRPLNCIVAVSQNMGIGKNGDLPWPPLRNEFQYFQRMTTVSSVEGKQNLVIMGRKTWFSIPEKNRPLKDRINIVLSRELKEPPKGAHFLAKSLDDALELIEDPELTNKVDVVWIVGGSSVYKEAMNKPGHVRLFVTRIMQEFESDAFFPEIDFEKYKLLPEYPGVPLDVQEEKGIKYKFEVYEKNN

[3] = Growth inhibition of human UACC257 cells at 10 uM after 48 hrs; assay type: functional; details: UACC-257, 48 h, read-out: GI; summary of the method: as §1
[4] = Growth inhibition of human NCI-ADR-RES cells at 10 uM after 48 hrs; assay type: functional; details: read-out: GI; summary of the method: as §2
[5] = Growth inhibition of human RXF393 cells at 10 uM after 48 hrs; assay type: functional; details: RXF 393, 48 h, read-out: GI; summary of the method: as §2
[6] = Growth inhibition of human Hs 578T cells at 10 uM after 48 hrs; assay type: functional; details: read-out: GI; summary of the method: as §2
MDA-MB-231 = experiment: Growth inhibition of human MDA-MB-231 cells at 10 uM after 48 hrs; assay type: functional; details: MDA-MB-231, 48 h, read-out: GI; summary of the method: as §2
[7] = Growth inhibition of human EKVX cells at 10 uM after 48 hrs; assay type: functional; details: read-out: GI; summary of the method: as §2
SF-268 = experiment: Growth inhibition of human SF268 cells at 10 uM after 48 hrs; assay type: functional; details: SF-268, 48 h, read-out: GI; summary of the method: as §1
K562 = experiment: Growth inhibition of human K562 cells at 10 uM after 48 hrs; assay type: functional; details: K562, 48 h, read-out: GI; summary of the method: as §2
A498 = experiment: Growth inhibition of human A498 cells at 10 uM after 48 hrs; assay type: functional; details: A498, 48 h, read-out: GI; summary of the method: as §2
TK-10 = experiment: Growth inhibition of human TK10 cells at 10 uM after 48 hrs; assay type: functional; details: TK-10, 48 h, read-out: GI; summary of the method: as §1
DU-145 = experiment: Growth inhibition of human DU145 cells at 10 uM after 48 hrs; assay type: functional; details: DU-145, 48 h, read-out: GI; summary of the method: as §2
SR = experiment: Growth inhibition of human SR cells at 10 uM after 48 hrs; assay type: functional; details: read-out: GI; summary of the method: as §1
MCF7 = experiment: Growth inhibition of human MCF7 cells at 10 uM after 48 hrs; assay type: functional; details: MCF7, 48 h, read-out: GI; summary of the method: as §2
[8] = Growth inhibition of human UO31 cells at 10 uM after 48 hrs; assay type: functional; details: UO-31, 48 h, read-out: GI; summary of the method: as §1
HL-60(TB) = experiment: Growth inhibition of human HL-60(TB) cells at 10 uM after 48 hrs; assay type: functional; details: HL-60, 48 h, read-out: GI
Summary of the method: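 NCI 60-cell-line human tumour panel covering nine subpanels (leukaemia, non-small cell lung, colon, CNS, melanoma, ovarian, renal, prostate, breast), run at the NCI facility. Primary screen tested a single dose of each compound. Read-out was percent growth of treated cells versus untreated cells, reported from the mean graph as percentage growth inhibition.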

ACHN = experiment: Growth inhibition of human ACHN cells at 10 uM after 48 hrs; assay type: functional; details: read-out: GI; summary of the method: as §2
[9] = Growth inhibition of human HOP92 cells at 10 uM after 48 hrs; assay type: functional; details: HOP-92, 48 h, read-out: GI; summary of the method: as §2
[10] = Growth inhibition of human OVCAR5 cells at 10 uM after 48 hrs; assay type: functional; details: OVCAR-5, 48 h, read-out: GI; summary of the method: as §2
T47D = experiment: Growth inhibition of human T47D cells at 10 uM after 48 hrs; assay type: functional; details: read-out: GI; summary of the method: as §1
CAKI-1 = experiment: Growth inhibition of human CAKI-1 cells at 10 uM after 48 hrs; assay type: functional; details: CAKI-1, 48 h, read-out: GI; summary of the method: as §2
PC-3 = experiment: Growth inhibition of human PC3 cells at 10 uM after 48 hrs; assay type: functional; details: PC-3, 48 h, read-out: GI; summary of the method: as §2
SNB-75 = experiment: Growth inhibition of human SNB75 cells at 10 uM after 48 hrs; assay type: functional; details: SNB-75, 48 h, read-out: GI; summary of the method: as §1
NCI-H460 = experiment: Growth inhibition of human NCI-H460 cells at 10 uM after 48 hrs; assay type: functional; details: NCI-H460, 48 h, read-out: GI; summary of the method: as §2
[11] = Growth inhibition of human SF539 cells at 10 uM after 48 hrs; assay type: functional; details: SF-539, 48 h, read-out: GI; summary of the method: as §1
786-0 = experiment: Growth inhibition of human 786-0 cells at 10 uM after 48 hrs; assay type: functional; details: 786-0, 48 h, read-out: GI; summary of the method: as §2
KM12 = experiment: Growth inhibition of human KM12 cells at 10 uM after 48 hrs; assay type: functional; details: KM12, 48 h, read-out: GI; summary of the method: as §2

Molecule COc1ccc(/C=C2\CCCc3c2nc(N)nc3-c2ccc(OC)cc2)cc1 has an inhibition of growth at 10 µM (SK-MEL-5) of 43.8%, an inhibition of growth at 10 µM (SW-620) of less than 30% and an inhibition of growth at 10 µM [1] of less than 30%. For the same molecule, the inhibition of growth at 10 µM (SK-OV-3) was less than 30%, the inhibition of growth at 10 µM (SNB-19) was less than 30% and the inhibition of growth at 10 µM (NCI-H23) was less than 30%. The inhibition of growth at 10 µM (CCRF-CEM) was less than 30%, the inhibition of growth at 10 µM (IGROV-1) was less than 30% and the inhibition of growth at 10 µM (NCI-H322M) was less than 30%. The inhibition of growth at 10 µM [2] was less than 30%, the inhibition of growth at 10 µM (SK-MEL-28) was less than 30% and the IC50 (Dihydrofolate reductase) was 18 µM. It also gave an inhibition of growth at 10 µM [3] of less than 30%, an inhibition of growth at 10 µM [4] of less than 30% and an inhibition of growth at 10 µM [5] of less than 30%. For the same molecule, the inhibition of growth at 10 µM [6] was less than 30%, the inhibition of growth at 10 µM (MDA-MB-231) was less than 30% and the inhibition of growth at 10 µM [7] was less than 30%. For the same molecule, the inhibition of growth at 10 µM (SF-268) was less than 30%, the inhibition of growth at 10 µM (K562) was less than 30% and the inhibition of growth at 10 µM (A498) was less than 30%. For the same molecule, the inhibition of growth at 10 µM (TK-10) was less than 30%, the inhibition of growth at 10 µM (DU-145) was less than 30% and the inhibition of growth at 10 µM (SR) was less than 30%. It also gave an inhibition of growth at 10 µM (MCF7) of less than 30%, an inhibition of growth at 10 µM [8] of less than 30% and an inhibition of growth at 10 µM (HL-60(TB)) of 32.2%. For the same molecule, the inhibition of growth at 10 µM (ACHN) was less than 30%, the inhibition of growth at 10 µM [9] was 31.4% and the inhibition of growth at 10 µM [10] was less than 30%. The inhibition of growth at 10 µM (T47D) was less than 30%, the inhibition of growth at 10 µM (CAKI-1) was less than 30% and the inhibition of growth at 10 µM (PC-3) was less than 30%. The inhibition of growth at 10 µM (SNB-75) was less than 30%, the inhibition of growth at 10 µM (NCI-H460) was less than 30% and the inhibition of growth at 10 µM [11] was less than 30%. The inhibition of growth at 10 µM (786-0) was less than 30% and the inhibition of growth at 10 µM (KM12) was less than 30%.
